# Laboratory results published in article PMC2740399 (American Journal of Physiology - Cell Physiology, 2009).
# Key:
# HA-tagged mGnRHR [1] = target: T1, HA-tagged mGnRHR (Mus musculus, UniProt Q01776); test: Internalization of anti-HA preloaded receptor; format: cell-based; settings: HeLa, 60 min, 37°C; for block of GnRH-stimulated internalization: antagonist 10^−7 M with GnRH 10^−9 M
# T1 sequence (Q01776 1-327): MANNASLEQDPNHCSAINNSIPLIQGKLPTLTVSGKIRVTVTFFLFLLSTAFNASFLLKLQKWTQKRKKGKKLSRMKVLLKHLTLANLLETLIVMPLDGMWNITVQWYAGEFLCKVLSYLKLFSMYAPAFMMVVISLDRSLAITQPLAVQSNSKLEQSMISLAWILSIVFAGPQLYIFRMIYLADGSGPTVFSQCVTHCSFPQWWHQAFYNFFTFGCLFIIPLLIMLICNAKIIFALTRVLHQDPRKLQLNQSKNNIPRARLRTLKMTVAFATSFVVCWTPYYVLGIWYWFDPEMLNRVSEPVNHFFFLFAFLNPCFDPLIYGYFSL
# HA-tagged h.XGnRHR [2] = test: Internalization of anti-HA preloaded receptor; format: cell-based, human/Xenopus laevis; settings: HeLa, 60 min, 37°C; for block of GnRH-stimulated internalization: antagonist 10^−7 M with GnRH 10^−9 M
# HA-tagged XGnRHR [3] = test: Trafficking, anti-HA loading with agonist present; format: cell-based, Xenopus laevis; settings: HeLa; 10^−7 M GnRH II with anti-HA, 0–60 min, 37°C
# HA-tagged XGnRHR [4] = test: Cell surface expression of HA-XGnRHR; format: cell-based, Xenopus laevis; settings: HeLa
# HA-tagged h.XGnRHR [5] = test: Trafficking, anti-HA loading with agonist present; format: cell-based, human/Xenopus laevis; settings: HeLa; 10^−7 M GnRH with anti-HA, 0–60 min, 37°C
# HA-tagged mGnRHR [6] = target: T1, HA-tagged mGnRHR; test: Cell surface expression of HA-mGnRHR; format: cell-based; settings: HeLa, 10^−7 M GnRH, 37°C
# HA-A261K-h.XGnRHR = test: Trafficking, anti-HA loading with agonist present; format: cell-based, human/Xenopus laevis; settings: HeLa; 10^−7 M GnRH with anti-HA, 0–60 min, 37°C
# HA-A261K h.XGnRHR = test: Internalization of anti-HA preloaded receptor; format: cell-based, human/Xenopus laevis; settings: HeLa, 60 min, 37°C
# Outline: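 HeLa cells transduced day after plating with adenovirus (1–3 pfu/nl, 6 h) carrying exofacially HA-tagged, G protein-uncoupled receptor; assayed next day. Surface receptors prelabelled 60 min with mouse anti-HA (1:200) in DMEM/2% BSA at ~21°C, washed, then treated at 37°C. Cells were fixed, permeabilized, given Alexa 488 secondary plus DAPI, and stained inclusions quantified by automated ×10 imaging. Data are 3–4 wells.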
# A261K.hGnRHR = test: Cell surface expression of A261K.hGnRHR; format: cell-based, human; settings: HeLa; 18 h, 10^−7 M IN3
# HA-tagged hGnRHR [7] = target: T2, HA-tagged hGnRHR (Homo sapiens, UniProt P30968); test: Whole cell expression of HA-hGnRHR; format: cell-based; settings: HeLa; 18 h, 10^−7 M; not shown
# T2 sequence (P30968 1-328): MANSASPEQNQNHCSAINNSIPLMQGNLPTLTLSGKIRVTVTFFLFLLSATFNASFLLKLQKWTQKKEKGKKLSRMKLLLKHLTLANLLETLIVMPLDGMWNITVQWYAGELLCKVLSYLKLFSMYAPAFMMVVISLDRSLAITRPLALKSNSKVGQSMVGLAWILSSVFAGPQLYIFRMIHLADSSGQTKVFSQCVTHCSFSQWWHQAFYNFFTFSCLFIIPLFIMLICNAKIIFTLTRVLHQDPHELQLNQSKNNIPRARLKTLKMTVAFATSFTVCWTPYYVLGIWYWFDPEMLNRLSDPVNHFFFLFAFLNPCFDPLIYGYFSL
# [8] = target: T3, HA-tagged h.XGnRHR (hGnRHR with added XGnRHR COOH tail) (Homo sapiens, UniProt P30968); test: Cell surface expression / PCSE of HA-h.XGnRHR after 18 h ligand exposure; format: cell-based, human/Xenopus laevis; settings: HeLa
# T3 sequence (P30968 1-328): T2 sequence (P30968 1-328)
# A261K.h.XGnRHR = test: Cell surface expression of A261K.h.XGnRHR; format: cell-based, human/Xenopus laevis; settings: HeLa; 18 h, 10^−7 M IN3
# wild-type GnRHR = settings: cited from earlier work
# HA-tagged h.XGnRHR [9] = test: Whole cell expression of HA-h.XGnRHR; format: cell-based, human/Xenopus laevis; settings: HeLa; 18 h, 10^−7 M; not shown
# [10] = test system: GnRHR point mutants that cause hypogonadotropic hypogonadism; settings: cited from earlier work
# HA-tagged hGnRHR [11] = target: T2, HA-tagged hGnRHR; test: Cell surface expression / PCSE of HA-hGnRHR after 18 h ligand exposure; format: cell-based; settings: HeLa
# [12] = 10^−7 M IN3, fluorescence immunohistochemistry, automated imaging
molecule,measurement,setting,value
cetrorelix,block of GnRH-stimulated internalization,HA-tagged mGnRHR [1],blocked
same,internalization (effect of peptide antagonist alone),HA-tagged mGnRHR [1]; cetrorelix 10^−7 M,not increased by a peptide antagonist
same,block of GnRH-stimulated internalization,HA-tagged h.XGnRHR [2],blocked
same,internalization (effect of peptide antagonist alone),HA-tagged h.XGnRHR [2]; cetrorelix 10^−7 M,not increased by a peptide antagonist
"(His^5, Trp^7, Tyr^8)GnRH [GnRH II]",inclusion count (effect of agonist),HA-tagged XGnRHR [3],increased
same,time to maximal effect on cell surface expression,"HA-tagged XGnRHR [4]; 10^−7 M GnRH II, 37°C",120 min
same,time to significant reduction in cell surface expression,"HA-tagged XGnRHR [4]; 10^−7 M GnRH II, 37°C",10 min
same,reduction in cell surface expression,"HA-tagged XGnRHR [4]; 10^−7 M GnRH II, 37°C, data with and without IN3 pretreatment pooled",rapid reduction
gonadotropin-releasing hormone [GnRH],inclusion count (effect of agonist),HA-tagged h.XGnRHR [5],increased
same,"reduction in cell surface expression, IN3-pretreated cells",HA-tagged mGnRHR [6]; after 18 h 10^−7 M IN3,pronounced reduction
same,reduction in cell surface expression,HA-tagged mGnRHR [6]; no IN3 pretreatment,reduced expression
same,internalization (effect of 10^−9 M GnRH),HA-tagged mGnRHR [1]; 10^−9 M GnRH,increased
same,receptor distribution (effect of GnRH),HA-A261K-h.XGnRHR,no measurable effect
same,internalization (effect of 10^−9 M GnRH),HA-tagged h.XGnRHR [2]; 10^−9 M GnRH,increased
same,internalization (effect of 10^−9 M GnRH),HA-A261K h.XGnRHR,did not increase internalization
"Cc1cc(C)cc(-c2[nH]c3ccc(C(C)(C)C(=O)N4CC5CCC4CC5)cc3c2[C@H](C)CNCCc2ccncc2)c1 [IN3, (2S)-2-[5-[2-(2-azabicyclo[2.2.2]oct-2-yl)-1,1-dimethy-2-oxoethyl]-2-(3,5-dimethylphenyl)-1H-indol-3-yl]-N-(2-pyridin-4-ylethyl)propan-1-amine]",effect of IN3 on cell surface expression,A261K.hGnRHR,pronounced increase
same,cell surface expression after preincubation (effect of IN3),"HA-tagged XGnRHR [4]; 18 h preincubation, 10^−7 M IN3, not shown",did not alter expression
same,whole cell expression (effect of ligand),HA-tagged hGnRHR [7],no measurable effect
same,cell surface expression (effect of ligand),[8]; [12],greatly increased
same,PCSE (proportional cell surface expression),"[8]; 10^−7 M, increased from 6.3% (control), n = 3 experiments",17.6%
same,block of GnRH-stimulated internalization,HA-tagged mGnRHR [1],blocked
same,block of GnRH-stimulated internalization,HA-tagged h.XGnRHR [2],blocked
same,effect of IN3 on cell surface expression,A261K.h.XGnRHR,pronounced increase
same,signaling via wild-type GnRHR,wild-type GnRHR,increases signaling
same,whole cell expression (effect of ligand),HA-tagged h.XGnRHR [9],no measurable effect
same,rescue of signaling,[10],“rescues” signaling via most of these mutants
same,cell surface expression (effect of ligand),HA-tagged hGnRHR [11]; [12],greatly increased
same,PCSE (proportional cell surface expression),"HA-tagged hGnRHR [11]; 10^−7 M, increased from 1.6% (control), n = 3 experiments",11%
same,PCSE increase,"HA-tagged hGnRHR [11]; 10^−7 M, vs control, 'almost 7-fold'",~7 fold
